ChEMBL document CHEMBL1125455, “Novel anthraquinone inhibitors of human leukocyte elastase and cathepsin G” (J Med Chem, 1992)
The source made the active and inactive calls. The calls are words filed in the database; no cut-off is given here.

Assays:
[1] = molecular target: T1, Neutrophil elastase (Homo sapiens) (UniProt P08246); assay: Inhibitory activity against Human Leukocyte Elastase (HLE) at 52 uM concentration
T1 sequence (whole entry): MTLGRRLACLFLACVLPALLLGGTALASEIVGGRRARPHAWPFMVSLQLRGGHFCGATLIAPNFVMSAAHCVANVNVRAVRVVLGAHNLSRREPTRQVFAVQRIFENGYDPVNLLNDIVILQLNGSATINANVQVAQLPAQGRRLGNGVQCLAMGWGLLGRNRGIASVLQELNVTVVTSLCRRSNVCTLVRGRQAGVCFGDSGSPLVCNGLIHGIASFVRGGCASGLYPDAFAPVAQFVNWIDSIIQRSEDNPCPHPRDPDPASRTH

Neutrophil elastase [2] = molecular target: T2, Neutrophil elastase (Homo sapiens, UniProt P08246); assay: Compound was tested for the enzyme inhibitory activity against Human Leukocyte Elastase (HLE) at 52 uM concentration
T2 sequence (P08246 whole entry): T1 sequence (whole entry)

[3] = molecular target: T3, Chymotrypsin-like elastase family member 2A (Sus scrofa) (UniProt P08419); assay: Inhibitory activity against Porcine Pancreatic Elastase (PPE) at 52 uM concentration; NI = no inhibition
T3 sequence (whole entry): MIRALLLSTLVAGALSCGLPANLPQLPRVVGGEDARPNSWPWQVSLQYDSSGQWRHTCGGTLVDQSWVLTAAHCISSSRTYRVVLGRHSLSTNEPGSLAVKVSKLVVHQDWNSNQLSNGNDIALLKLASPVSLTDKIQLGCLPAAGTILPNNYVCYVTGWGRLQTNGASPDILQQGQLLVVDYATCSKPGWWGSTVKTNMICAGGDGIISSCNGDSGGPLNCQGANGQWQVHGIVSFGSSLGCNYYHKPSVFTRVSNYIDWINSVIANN

[4] = molecular target: Chymotrypsinogen A (Bos taurus) (UniProt P00766); assay: Inhibitory activity against Chymotrypsinogen at 52 uM concentration; NI = no inhibition
[5] = molecular target: Chymotrypsinogen A (Bos taurus) (UniProt P00766); assay: Inhibitory activity against Chymotrypsinogen at 55 uM concentration
[6] = molecular target: T4, Cathepsin G (Homo sapiens) (UniProt P08311); assay: Inhibitory activity against Cathepsin G (CatG) at 55 uM concentration
T4 sequence (whole entry): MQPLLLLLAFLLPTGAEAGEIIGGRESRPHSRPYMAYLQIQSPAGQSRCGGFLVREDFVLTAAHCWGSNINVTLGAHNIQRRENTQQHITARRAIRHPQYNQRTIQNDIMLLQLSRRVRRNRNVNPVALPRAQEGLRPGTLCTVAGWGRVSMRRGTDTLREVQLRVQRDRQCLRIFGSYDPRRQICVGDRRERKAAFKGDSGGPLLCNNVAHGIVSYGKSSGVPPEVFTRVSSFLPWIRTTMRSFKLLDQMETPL

[7] = molecular target: T3, Chymotrypsin-like elastase family member 2A (Sus scrofa); assay: Inhibitory activity against Porcine Pancreatic Elastase (PPE) at 55 uM concentration; NI = no inhibition
Neutrophil elastase [8] = molecular target: T2, Neutrophil elastase; assay: Compound was tested for the enzyme inhibitory activity against Human Leukocyte Elastase (HLE) at 55 uM concentration
[9] = molecular target: T1, Neutrophil elastase (Homo sapiens); assay: Inhibitory activity against Human Leukocyte Elastase (HLE) at 55 uM concentration
[10] = molecular target: T4, Cathepsin G (Homo sapiens); assay: Inhibitory activity against Cathepsin G (CatG) at 28 uM concentration
[11] = molecular target: Chymotrypsinogen A (Bos taurus) (UniProt P00766); assay: Inhibitory activity against Chymotrypsinogen at 28 uM concentration; NI = no inhibition
[12] = molecular target: T1, Neutrophil elastase (Homo sapiens); assay: Inhibitory activity against Human Leukocyte Elastase (HLE) at 28 uM concentration
Neutrophil elastase [13] = molecular target: T2, Neutrophil elastase; assay: Compound was tested for the enzyme inhibitory activity against Human Leukocyte Elastase (HLE) at 28 uM concentration
[14] = molecular target: T3, Chymotrypsin-like elastase family member 2A (Sus scrofa); assay: Inhibitory activity against Porcine Pancreatic Elastase (PPE) at 28 uM concentration; NI = no inhibition
[15] = molecular target: T4, Cathepsin G (Homo sapiens); assay: Inhibitory activity against Cathepsin G (CatG) at 27 uM concentration
[16] = molecular target: Chymotrypsinogen A (Bos taurus) (UniProt P00766); assay: Inhibitory activity against Chymotrypsinogen at 27 uM concentration
Neutrophil elastase [17] = molecular target: T2, Neutrophil elastase; assay: Compound was tested for the enzyme inhibitory activity against Human Leukocyte Elastase (HLE) at 27 uM concentration
[18] = molecular target: T3, Chymotrypsin-like elastase family member 2A (Sus scrofa); assay: Inhibitory activity against Porcine Pancreatic Elastase (PPE) at 27 uM concentration; NI = no inhibition
[19] = molecular target: T1, Neutrophil elastase (Homo sapiens); conditions: 27 uM
[20] = molecular target: Chymotrypsinogen A (Bos taurus) (UniProt P00766); assay: Inhibitory activity against Chymotrypsinogen at 53 uM concentration
Summary of the method: (§1)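 Percent inhibition of enzyme activity at a single inhibitor concentration. Assays run at 25 °C in 0.1 M HEPES, 0.5 M NaCl, pH 7.5, with 9-11% DMSO. The method otherwise follows an earlier report.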

[21] = molecular target: T4, Cathepsin G (Homo sapiens); assay: Inhibitory activity against Cathepsin G (CatG) at 53 uM concentration; summary of the method: as §1
[22] = molecular target: T1, Neutrophil elastase (Homo sapiens); assay: Inhibitory activity against Human Leukocyte Elastase (HLE) at 53 uM concentration; summary of the method: as §1
[23] = molecular target: T3, Chymotrypsin-like elastase family member 2A (Sus scrofa); assay: Inhibitory activity against Porcine Pancreatic Elastase (PPE) at 53 uM concentration; NI = no inhibition; summary of the method: as §1
Neutrophil elastase [24] = molecular target: T2, Neutrophil elastase; assay: Compound was tested for the enzyme inhibitory activity against Human Leukocyte Elastase (HLE) at 53 uM concentration; summary of the method: as §1
[25] = molecular target: T4, Cathepsin G (Homo sapiens); assay: Inhibitory activity against Cathepsin G (CatG) at 65 uM concentration
[26] = molecular target: T3, Chymotrypsin-like elastase family member 2A (Sus scrofa); assay: Inhibitory activity against Porcine Pancreatic Elastase (PPE) at 65 uM concentration; NI = no inhibition
Neutrophil elastase [27] = molecular target: T2, Neutrophil elastase; assay: Compound was tested for the enzyme inhibitory activity against Human Leukocyte Elastase (HLE) at 65 uM concentration
[28] = molecular target: T1, Neutrophil elastase (Homo sapiens); assay: Inhibitory activity against Human Leukocyte Elastase (HLE) at 65 uM concentration
[29] = molecular target: T4, Cathepsin G (Homo sapiens); assay: Inhibitory activity against Cathepsin G (CatG) at 30 uM concentration
[30] = molecular target: T1, Neutrophil elastase (Homo sapiens); assay: Inhibitory activity against Human Leukocyte Elastase (HLE) at 30 uM concentration
Neutrophil elastase [31] = molecular target: T2, Neutrophil elastase; assay: Compound was tested for the enzyme inhibitory activity against Human Leukocyte Elastase (HLE) at 30 uM concentration
[32] = molecular target: T3, Chymotrypsin-like elastase family member 2A (Sus scrofa); assay: Inhibitory activity against Porcine Pancreatic Elastase (PPE) at 30 uM concentration; NI = no inhibition

SMILES: CC(=O)Oc1cc(OC(C)=O)c2c(c1)C(=O)c1ccc(C)c(OC(C)=O)c1C2=O
- inhibition [1]: 96%
- IC50 (Neutrophil elastase [2]): 12 µM
- inhibition [3]: inactive
- inhibition [4]: inactive

SMILES: Cc1ccc2c(c1O)C(=O)c1c(O)cc(O)cc1C2=O
- inhibition [5]: 5%
- inhibition [6]: 13%
- inhibition [7]: inactive
- IC50 (Neutrophil elastase [8]): 21 µM
- inhibition [9]: 100%

SMILES: Cc1cc(O)c2c(c1)C(=O)c1cccc(O)c1C2=O [CHRYSOPHANOL]
- inhibition [10]: 39%
- inhibition [11]: inactive
- inhibition [12]: 79%
- IC50 (Neutrophil elastase [13]): 18 µM
- inhibition [14]: inactive

SMILES: COc1cc(OC)c2c(c1)C(=O)c1ccc(C)c(O)c1C2=O
- inhibition [15]: 4%
- inhibition [16]: 7%
- IC50 (Neutrophil elastase [17]): 13 µM
- inhibition [18]: inactive
- inhibition [19]: 80%

SMILES: Cc1cc(O)c2c(c1)C(=O)c1cc(O)cc(O)c1C2=O [EMODIN]
- inhibition [20]: 2%
- inhibition [21]: 42%
- inhibition [22]: 55%
- inhibition [23]: inactive
- IC50 (Neutrophil elastase [24]): 52 µM

SMILES: COc1cc(O)c2c(c1)C(=O)c1cc(C)cc(O)c1C2=O [PHYSCION]
- inhibition [25]: 39%
- inhibition [26]: inactive
- IC50 (Neutrophil elastase [27]): 6.2 µM
- inhibition [28]: 100%

SMILES: COc1cc(OC)c2c(c1)C(=O)c1cc(C(Br)Br)cc(OC)c1C2=O
- inhibition [29]: 24%
- inhibition [30]: 61%
- IC50 (Neutrophil elastase [31]): 17 µM
- inhibition [32]: inactive
